A value given as a limit tells only on which side of the number the result lay.

The test system of assay [1] is Plasmodium falciparum. Description: Inhibition of Plasmodium falciparum protein farnesyltransferase at 50 nM by scintillation proximity assay.
For assay [2], the system named is Plasmodium falciparum. Nature of the assay: Inhibition of Plasmodium falciparum protein farnesyltransferase at 5 nM by scintillation proximity assay.
Assay [3] has as its system Plasmodium falciparum. Nature of the assay: Inhibition of Plasmodium falciparum protein farnesyltransferase at 0.5 nM by scintillation proximity assay.
A short description of assay [4]: Inhibition of Plasmodium falciparum protein farnesyltransferase by scintillation proximity assay.
Assay [5] deals with Plasmodium falciparum. Nature of the assay: Antimalarial activity against Plasmodium falciparum 3D7. Type of assay: functional. The note with it: Plasmodium falciparum, 3D7; read-out: ED50 (the source's name). Summed up:
(§1)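 Asynchronous culture in type A+ erythrocytes at 0.5% parasitemia and 0.5% hematocrit, grown in RPMI-1640 with 20% heat-inactivated human A+ plasma. Compound was serially diluted from a top final 5 µM, with DMSO vehicle as 100% growth. Plates ran 48 h at 37 °C under 5% CO2/5% O2/90% N2, then [3H]-hypoxanthine (0.3 µCi) for 24 h. Filter-harvested counts were corrected for the uninfected-RBC background. ED50 by linear regression; duplicates averaged.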

In assay [6] the test system is Plasmodium falciparum. Nature of the assay: Antimalarial activity against Plasmodium falciparum K1. Type of assay: functional. The settings on record: Plasmodium falciparum, K1; read-out: ED50 (the source's name). Put shortly: as §1
Assay [7] deals with Protein farnesyltransferase (Rattus norvegicus). Description: Inhibition of protein farnesyltransferase.

On to `Cn1cncc1CN1CC(N(CC2CCN(C(=O)c3ccccc3)CC2)S(=O)(=O)c2ccccn2)Cc2cc(C#N)ccc21` (stereo unspecified), for which the inhibition in assay [1] stood at 94%; in assay [2], 20%; in assay [3], 63%. The IC50 in assay [4] amounted to 0.007 µM; in assay [7], 0.016 µM. The results for the EC50 in assay [5] and in assay [6] were 0.15 µM and 0.33 µM, respectively.

`Cn1cnc(S(=O)(=O)N(CC2CCNCC2)C2Cc3cc(C#N)ccc3N(Cc3cncn3C)C2)c1` (stereo unspecified): the inhibition in assay [1] came to 65%; in assay [2] it was 6%; in assay [3], 0%. In addition, the EC50 in assay [5] and in assay [6] was over 5 µM in each case. The same molecule gave an IC50 in assay [7] of 0.105 µM.

As for `Cn1cncc1CN1CC(N(Cc2cc3nsnc3cc2Cl)S(=O)(=O)c2ccccn2)Cc2cc(C#N)ccc21` (stereo unspecified), the inhibition in assay [1] worked out at 53%; in assay [2] it was 4%. Moreover, the EC50 in assay [5] and in assay [6] was 3 µM in each case. The molecule also gave a 50% inhibitory concentration (IC50) in assay [7] of 0.01 µM.

Take `Cc1onc(-c2ccccc2)c1CN(C1Cc2cc(C#N)ccc2N(Cc2cncn2C)C1)S(=O)(=O)c1ccccn1` (stereo unspecified): the inhibition turned out to be 100% in assay [1], 93% in assay [2] and 42% in assay [3]. In addition, the EC50 in assay [5] is 0.045 µM; in assay [6] it was 0.056 µM. The molecule further displayed an IC50 in assay [7] of 0.003 µM.

Consider `Cc1ccccc1CN(C1Cc2cc(C#N)ccc2N(Cc2cncn2C)C1)S(=O)(=O)c1cn(C)cn1` (stereo unspecified), for which the results for the inhibition in assay [1], in assay [2] and in assay [3] were 100%, 95% and 34%, respectively. The EC50 in assay [5] was found to be 0.055 µM; in assay [6] it was 0.02 µM. In assay [7], this molecule came in with an IC50 of 0.0034 µM.

Consider `COCCCN(C1Cc2cc(C#N)ccc2N(Cc2cncn2C)C1)S(=O)(=O)c1cn(C)cn1` (stereo unspecified), for which the inhibition amounted to 99% in assay [1], 92% in assay [2] and 25% in assay [3]. The EC50 in assay [5] worked out at 0.075 µM; in assay [6], 0.05 µM. The molecule also yielded an IC50 in assay [7] of 0.0075 µM.

For the molecule `Cn1cncc1CN1CC(N(CC2CCN(C(=O)C3CC3)CC2)S(=O)(=O)c2ccccn2)Cc2cc(C#N)ccc21` (stereo unspecified), the inhibition in assay [1] is 100%; in assay [2] it was 39%; in assay [3], 94%. The half-maximal inhibitory concentration (IC50) in assay [4] was determined as 0.00075 µM. The values for the EC50 in assay [5] and in assay [6] were 0.0115 µM and 0.01 µM, respectively.

Take `Cn1cncc1CN1CC(N(CCn2cccc2)S(=O)(=O)c2ccccn2)Cc2cc(C#N)ccc21` (stereo unspecified): the figures for the inhibition in assay [1], in assay [2] and in assay [3] were 99%, 96% and 74%, respectively. In addition, the EC50 in assay [5] is 0.017 µM; in assay [6] it was 0.01 µM. The IC50 in assay [7] is 0.0017 µM.

On to `CCNC(=O)N1CCC(CN(C2Cc3cc(C#N)ccc3N(Cc3cncn3C)C2)S(=O)(=O)c2ccccn2)CC1` (stereo unspecified), for which the inhibition in assay [1] came to 98%; in assay [2] it was 60%; in assay [3] it was 95%. Besides, inhibition in assay [4] was half-maximal at 0.00065 µM (IC50). The figures for the EC50 in assay [5] and in assay [6] were 0.067 µM and 0.065 µM, respectively.

Turning to `CCC(=O)N1CCC(CN(C2Cc3cc(C#N)ccc3N(Cc3cncn3C)C2)S(=O)(=O)c2ccccn2)CC1` (stereo unspecified), the results for the inhibition in assay [1], in assay [2] and in assay [3] were 99%, 20% and 82%, respectively. Half-maximal inhibition in assay [4] (IC50) required 0.0008 µM. The EC50 in assay [5] turned out to be 0.016 µM; in assay [6], 0.025 µM.

Turning to `Cn1cnc(S(=O)(=O)N(Cc2ccc(-n3cccn3)cc2)C2Cc3cc(C#N)ccc3N(Cc3cncn3C)C2)c1` (stereo unspecified), the inhibition in assay [1] is 98%; in assay [2], 98%; in assay [3], 56%. Also, the IC50 was 0.0005 µM in assay [4] and 0.0026 µM in assay [7]. Besides, the EC50 in assay [5] turned out to be 0.042 µM; in assay [6], 0.038 µM.

In the case of `CCOC(=O)N1CCC(CN(C2Cc3cc(C#N)ccc3N(Cc3cncn3C)C2)S(=O)(=O)c2ccccn2)CC1` (stereo unspecified), the results for the inhibition in assay [1], in assay [2] and in assay [3] were 100%, 46% and 95%, respectively. Further, the IC50 amounted to 0.0005 µM in assay [4] and 0.0055 µM in assay [7]. For the same molecule, the EC50 in assay [5] was found to be 0.055 µM; in assay [6], 0.04 µM.

Consider `Cn1cnc(S(=O)(=O)N(Cc2ccc3ccccc3c2Br)C2Cc3cc(C#N)ccc3N(Cc3cncn3C)C2)c1` (stereo unspecified), for which the inhibition in assay [1] came out at 69%; in assay [2], 9%; in assay [3], 0%. Moreover, the EC50 was 3 µM in assay [5] and 4.5 µM in assay [6]. Besides, in assay [7], inhibition was half-maximal at 1 µM (IC50).

Take `Cn1cncc1CN1CC(N(CC2CCN(C(=O)CC(C)(C)C)CC2)S(=O)(=O)c2ccccn2)Cc2cc(C#N)ccc21` (stereo unspecified): the inhibition is 96% in assay [1], 36% in assay [2] and 88% in assay [3]. The IC50 in assay [4] turned out to be 0.0006 µM; in assay [7], 0.0078 µM. Also, the EC50 in assay [5] worked out at 0.02 µM; in assay [6], 0.076 µM.

Consider `Cn1cnc(S(=O)(=O)N(Cc2ccc(C(=O)O)cc2)C2Cc3cc(C#N)ccc3N(Cc3cncn3C)C2)c1` (stereo unspecified), for which the inhibition in assay [1] worked out at 66%; in assay [2], 19%; in assay [3], 0%. Also, the EC50 in assay [5] and in assay [6] was over 5 µM each time. Also, in assay [7], the IC50 amounted to 0.0048 µM.

`Cn1cncc1CN1CC(N(CC(=O)NC(C)(C)C)S(=O)(=O)c2nccn2C)Cc2cc(C#N)ccc21` (stereo unspecified): the inhibition in assay [1] was 80%; in assay [2], 27%; in assay [3], 2%. For the same molecule, the IC50 in assay [4] is 0.008 µM; in assay [7], 0.005 µM. For the same molecule, the EC50 in assay [5] stood at 0.75 µM; in assay [6], 3.1 µM.

On to `CC(C)COC(=O)N1CCC(CN(C2Cc3cc(C#N)ccc3N(Cc3cncn3C)C2)S(=O)(=O)c2ccccn2)CC1` (stereo unspecified), for which the inhibition in assay [1] is 100%; in assay [2], 12%; in assay [3], 88%. Further, the IC50 was 0.0014 µM in assay [4] and 0.025 µM in assay [7]. Further, the EC50 in assay [5] and in assay [6] was 0.062 µM in each case.

Consider `CC(=O)N1CCC(CN(C2Cc3cc(C#N)ccc3N(Cc3cncn3C)C2)S(=O)(=O)c2ccccn2)CC1` (stereo unspecified), for which the inhibition in assay [1] came to 94%; in assay [2] it was 29%; in assay [3], 65%. In assay [4], this molecule returned an IC50 of 0.0024 µM. Moreover, the EC50 in assay [5] worked out at 0.037 µM; in assay [6], 0.095 µM.

Take `Cn1cncc1CN1CC(N(Cc2ccc3ccccc3c2Br)S(=O)(=O)c2ccccn2)Cc2cc(C#N)ccc21` (stereo unspecified): the inhibition in assay [1] turned out to be 55%; in assay [2], 13%. In assay [7], this molecule returned an IC50 of 0.44 µM.

On to `Cn1cncc1CN1CC(N(Cc2ccccn2)S(=O)(=O)c2ccccn2)Cc2cc(C#N)ccc21` (stereo unspecified), for which the inhibition is 100% in assay [1], 93% in assay [2] and 4% in assay [3]. In addition, the EC50 in assay [5] was 0.051 µM; in assay [6], 0.1 µM. The same molecule registered an IC50 in assay [7] of 0.0038 µM.

For `CC(C)C(=O)N1CCC(CN(C2Cc3cc(C#N)ccc3N(Cc3cncn3C)C2)S(=O)(=O)c2ccccn2)CC1` (stereo unspecified), the inhibition was 98% in assay [1], 24% in assay [2] and 91% in assay [3]. For the same molecule, 0.0006 µM corresponded to half-maximal inhibition in assay [4] (IC50). For the same molecule, the figures for the EC50 in assay [5] and in assay [6] were 0.018 µM and 0.013 µM, respectively.

With `Cn1cncc1CN1CC(N(CC2CCN(C(=O)OC(C)(C)C)CC2)S(=O)(=O)c2ccccn2)Cc2cc(C#N)ccc21` (stereo unspecified), the inhibition in assay [1] stood at 100%; in assay [2], 89%; in assay [3] it was 19%. In addition, the EC50 in assay [6] is 0.18 µM. In assay [7], half-maximal inhibition (IC50) was put at 0.007 µM.

On to `Cn1cncc1CN1CC(N(CC2CCN(C(=O)CC(F)(F)F)CC2)S(=O)(=O)c2ccccn2)Cc2cc(C#N)ccc21` (stereo unspecified), for which the inhibition in assay [1] was 98%; in assay [2] it was 30%; in assay [3], 77%. The same molecule displayed an IC50 in assay [4] of 0.002 µM. The results for the EC50 in assay [5] and in assay [6] were 0.043 µM and 0.055 µM, respectively.

Consider `CCCC(=O)N1CCC(CN(C2Cc3cc(C#N)ccc3N(Cc3cncn3C)C2)S(=O)(=O)c2ccccn2)CC1` (stereo unspecified), for which the inhibition amounted to 95% in assay [1], 12% in assay [2] and 63% in assay [3]. Also, the figures for the IC50 in assay [4] and in assay [7] were 0.003 µM and 0.0065 µM, respectively. For the same molecule, the EC50 in assay [5] turned out to be 0.08 µM; in assay [6], 0.69 µM.

Values taken from ChEMBL document CHEMBL1148785, “Second generation tetrahydroquinoline-based protein farnesyltransferase inhibitors as antimalarials” (J Med Chem, 2007).
